Consider 37 sequences from the array DNA melting data of Ke et al. (doi:10.1101/2024.01.08.574731).

Data set [1] in a line: folding enthalpy; higher = less favourable; fluorescence melt of hairpins on a sequencing array, two-state fit. Particulars: sodium 0.088 M. In a few lines: (§1)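 To match UV melts, fitted temperatures were raised by 9.35 °C. These fits were bootstrapped two-state models that gave melting temperature and folding enthalpy, combined by inverse variance over four replicates. The input was normalised Cy3 fluorescence of library hairpins with annealed Cy3 and quencher oligos on a sequenced MiSeq flow cell, imaged in 50 mM Na-HEPES pH 8.0, 25 mM NaCl in 2.5 °C steps up to 60 °C.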

The nature of data set [2]: melting temperature; fluorescence melt of hairpins on a sequencing array, two-state fit, raised by 9.35 °C to match UV melts. Particulars: sodium 0.088 M. In a few lines:
as §1

For the sequence GAGTAGGGAAACTTACTC (((((.(....).))))), the folding enthalpy in data set [1] was -25.6 kcal/mol. Further, the Tm in data set [2] worked out at 35.5 °C.

With GAGTATGCGAAAGCACTC (((..(((....)))))), the folding enthalpy in data set [1] is -14.9 kcal/mol. Moreover, in data set [2], the Tm was 38.8 °C.

As to GAGTATGGAAACATACTC (((((((....))))))), in data set [1], the folding enthalpy is -37.6 kcal/mol. Besides, the Tm in data set [2] is 54.4 °C.

As to GAGTCACGAAAGTGCCTC (((.(((....))).))), the folding enthalpy in data set [1] is -23.5 kcal/mol. The Tm in data set [2] was determined as 50 °C.

Turning to GAGTCACGAAAGTGGCTC (((.(((....))).))), the folding enthalpy in data set [1] was -39.4 kcal/mol. Further, in data set [2], the Tm stood at 64.7 °C.

As to GAGTCCGAAAGGAACTC ((((((....))).))), the folding enthalpy in data set [1] is -27.7 kcal/mol. In data set [2], the Tm is 50.7 °C.

Consider GAGTCCGAAAGGATCCTC ((((((....)))..))), for which the folding enthalpy in data set [1] is -12.1 kcal/mol. The Tm in data set [2] is 34.1 °C.

Consider GAGTCCGGAAACGGACCC (.(((((....))))).), for which, in data set [1], the folding enthalpy is -9.42 kcal/mol. The Tm in data set [2] came to 46.2 °C.

As to GAGTCCGGAAACGGGTTC ((..(((....)))..)), the folding enthalpy in data set [1] is -16.1 kcal/mol. Also, the Tm in data set [2] worked out at 33.6 °C.

Take GAGTCGCCGAAAGGCCTC (((..(((....)))))): the folding enthalpy in data set [1] is -12.2 kcal/mol. Also, the Tm in data set [2] stood at 29.3 °C.

As to GAGTCGGGAAACCGGTTC ((..(((....)))..)), the folding enthalpy in data set [1] is -15.6 kcal/mol. The Tm in data set [2] is 32.8 °C.

Turning to GAGTCGGGAAACTGGCTC (((.(.(....).).))), the folding enthalpy in data set [1] was -25.8 kcal/mol. Besides, in data set [2], the Tm was 43.4 °C.

Turning to GAGTGAGAAATCACTC ((((((....)))))), in data set [1], the folding enthalpy was -34.3 kcal/mol. Moreover, in data set [2], the Tm is 53.7 °C.

For the sequence GAGTGAGCGAAAGCTCTC (((..(((....)))))), the folding enthalpy in data set [1] was -9.01 kcal/mol. Further, the Tm in data set [2] worked out at 32.9 °C.

GAGTGAGGAAACCCACTC (((((.(....).))))): the folding enthalpy in data set [1] is -33.8 kcal/mol. Moreover, the Tm in data set [2] was 44.5 °C.

On to GAGTGCCGAAAGGCCTC (((.(((....)))))), for which the folding enthalpy in data set [1] is -17.7 kcal/mol. The Tm in data set [2] came to 56.8 °C.

For the sequence GAGTGCGAAAGCAAACTC ((((((....)))..))), the folding enthalpy in data set [1] is -20.8 kcal/mol. The Tm in data set [2] turned out to be 47.2 °C.

On to GAGTGCGAAAGCACCTC ((((((....))).))), for which the folding enthalpy in data set [1] was -10.3 kcal/mol. For the same sequence, in data set [2], the Tm came out at 54.8 °C.

In the case of GAGTGCGAAAGCATGCTC ((((((....)))..))), the folding enthalpy in data set [1] is -15 kcal/mol. In addition, the Tm in data set [2] was 43.4 °C.

With GAGTGCGGAAACGCGCTC (((.(((....))).))), the folding enthalpy in data set [1] is -31.7 kcal/mol. In addition, the Tm in data set [2] was 66.1 °C.

On to GAGTGGGGAAACCCGCTC (((.(((....))).))), for which, in data set [1], the folding enthalpy was -35.8 kcal/mol. The Tm in data set [2] was determined as 55.6 °C.

As to GAGTTAGCGAAAGCTCTC (((..(((....)))))), the folding enthalpy in data set [1] is -11.5 kcal/mol. The Tm in data set [2] is 35.1 °C.

In the case of GAGTTAGGAAACCAACTC (((((.(....).))))), the folding enthalpy in data set [1] was -32.5 kcal/mol. In data set [2], the Tm is 35.4 °C.

Take GAGTTAGGAAACTAACCC (.(((((....))))).): the folding enthalpy in data set [1] was -17.4 kcal/mol. In addition, in data set [2], the Tm was 30.4 °C.

In the case of GAGTTAGGAAACTAATTC ((.((((....)))).)), the folding enthalpy in data set [1] is -23.9 kcal/mol. Also, in data set [2], the Tm is 27.9 °C.

Take GAGTTCCCGAAAGGGCTC (((..(((....)))))): in data set [1], the folding enthalpy is -18.3 kcal/mol. The Tm in data set [2] was determined as 34.1 °C.

As to GAGTTGAAAAACTC (((((....))))), the folding enthalpy in data set [1] was -22 kcal/mol. For the same sequence, the Tm in data set [2] was 44.7 °C.

GAGTTTGGAAACAAATTC ((.((((....)))).)): in data set [1], the folding enthalpy is -28.7 kcal/mol. In data set [2], the Tm came to 35.8 °C.

Regarding GATAAACGAAAGTTGATC (((.(((....))).))), the folding enthalpy in data set [1] was -23.4 kcal/mol. Also, the Tm in data set [2] was 39.4 °C.

For GATAAAGCGAAAGCTATC (((..(((....)))))), the folding enthalpy in data set [1] is -14.2 kcal/mol. The Tm in data set [2] turned out to be 33.1 °C.

Consider GATAACCCGAAAGGGATC (((..(((....)))))), for which the folding enthalpy in data set [1] is -17.8 kcal/mol. The Tm in data set [2] is 28.9 °C.

Take GATAACCGAAAGGTAATC (((.(((....))).))): in data set [1], the folding enthalpy is -21.2 kcal/mol. In addition, the Tm in data set [2] is 40.2 °C.

For GATAACCGAAAGGTATC (((.(((....)))))), the folding enthalpy in data set [1] was -17.4 kcal/mol. Besides, the Tm in data set [2] worked out at 38.9 °C.

Consider GATAACGCGAAAGCGATC (((..(((....)))))), for which the folding enthalpy in data set [1] is -10.2 kcal/mol. The Tm in data set [2] worked out at 24.1 °C.

Regarding GATAATGGAAACATTATC (((((((....))))))), the folding enthalpy in data set [1] is -43.9 kcal/mol. Also, in data set [2], the Tm was found to be 48.4 °C.

GATACAGGAAACTGTACC (.(((((....))))).): the folding enthalpy in data set [1] is -15.4 kcal/mol. Also, the Tm in data set [2] turned out to be 31.1 °C.

Consider GATACAGGAAACTGTGTC ((.((((....)))).)), for which the folding enthalpy in data set [1] was -25.9 kcal/mol. In data set [2], the Tm worked out at 44.9 °C.
